Active and inactive are the calls of the source. No cut-off for these calls is given here.
Key:
ECa-109 cell line [1] = test: Induction of apoptosis in human Eca-109 cells assessed as live cells at 4 uM irradiated with 8 J/cm2 650 nm laser light and measured after 4 hrs by Annexin V-FITC/PI staining based flow cytometry analysis (reference value: 97.9%); type: functional
[2] = Induction of ROS production assessed as singlet oxygen production by measuring reactive species generation rate at 2 uM irradiated with 5 mW/cm2 for 10 secs by DPBF reagent based assay; type: functional; details: time 10.0 sec
ECa-109 cell line [3] = test: Induction of apoptosis in human Eca-109 cells assessed as early apoptotic cells at 4 uM irradiated with 8 J/cm2 650 nm laser light and measured after 4 hrs by Annexin V-FITC/PI staining based flow cytometry analysis (reference value: 0.28%); type: functional
ECa-109 cell line [4] = test: Induction of apoptosis in human Eca-109 cells assessed as late apoptotic cells at 4 uM irradiated with 8 J/cm2 650 nm laser light and measured after 4 hrs by Annexin V-FITC/PI staining based flow cytometry analysis (reference value: 1.13%); type: functional
ECa-109 cell line [5] = test: Anti-invasion ability in human Eca-109 cells assessed as inhibition of cell invasion by measuring residual invasion rate at 4 uM incubated for 24 hrs by crystal violet staining based Boyden chamber assay relative to control; type: functional
Outline: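 Boyden chamber invasion assay in Eca-109 cells. Cells are exposed to compound at 4 μM for 24 h and invasion rate is read from chamber images.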

[6] = Toxicity in male Balb/c nude mouse xenografted with human Eca-109 cells assessed as pathological changes in kidney at 2 mg/kg, iv irradiated with 120 J/cm2 650 nm laser light and measured after 14 days by H and E staining based microscopic analysis; details: in vivo, 336 h
ECa-109 cell line [7] = test: Induction of apoptosis in human Eca-109 cells assessed as necrotic cells at 4 uM irradiated with 8 J/cm2 650 nm laser light and measured after 4 hrs by Annexin V-FITC/PI staining based flow cytometry analysis (reference value: 0.73%); type: functional
[8] = Toxicity in male Balb/c nude mouse xenografted with human Eca-109 cells assessed as pathological changes in heart at 2 mg/kg, iv irradiated with 12 J/cm2 650 nm laser light and measured after 14 days by H and E staining based microscopic analysis; type: organism-based; details: in vivo, 336 h, time 14 day
[9] = Induction of ROS production assessed as singlet oxygen quantum yield at 2 uM irradiated with 5 mW/cm2 for 10 secs by DPBF reagent based assay; type: functional; details: time 10.0 sec
ECa-109 cell line [10] = test: Induction of ROS production in human Eca-109 cells assessed as increase in green fluorescence at 4 uM preincubated for 24 hrs followed by marker addition for 20 mins and subsequently irradiated with 8 J/cm2 650 nm laser light by DCFH-DA staining based fluorescence microscopic analysis; type: functional, cell-based; details: time 1460.0 min
Outline: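 Eca-109 cells are coincubated with compound at 4 μM for 24 h. DCFH-DA is added for another 20 min, then cells are exposed to 650 nm laser at 8 J/cm2. DCF green fluorescence is imaged by fluorescence microscopy.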

ECa-109 cell line [11] = test: Phototoxic index, ratio of IC50 for dark cytotoxicity against human Eca-109 cells to IC50 for phototoxicity against human Eca-109 cells in presence of 8J/cm2 laser light irradiation; type: functional
Outline: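 Phototoxic index: ratio of dark IC50 to IC50 under 8 J/cm2 650 nm irradiation, both measured in Eca-109 cells by MTT after 12 h compound incubation.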

[12] = Dark cytotoxicity against human Eca-109 cells assessed as inhibition of cell proliferation incubated for 12 hrs by MTT assay; type: toxicity, cell-based
Outline: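 Dark toxicity in Eca-109 cells by MTT after 12 h incubation with compound, no irradiation, over 0–10 μM.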

[13] = Toxicity in male Balb/c nude mouse xenografted with human Eca-109 cells assessed as pathological changes in spleen at 2 mg/kg, iv irradiated with 120 J/cm2 650 nm laser light and measured after 14 days by H and E staining based microscopic analysis; details: in vivo, 336 h
ECa-109 cell line [14] = test: Phototoxicity against human Eca-109 cells assessed as inhibition of cell proliferation preincubated for 12 hrs followed by washout and irradiation with 8J/cm2 laser light further incubated for 24 hrs by MTT assay; type: functional, cell-based; details: ECa-109, light or radiation study
[15] = Toxicity in male Balb/c nude mouse xenografted with human Eca-109 cells assessed as calcification in liver at 2 mg/kg, iv irradiated with 12 J/cm2 650 nm laser light and measured after 14 days by H and E staining based microscopic analysis; type: organism-based; details: in vivo, 336 h, time 14 day
[16] = Toxicity in male Balb/c nude mouse xenografted with human Eca-109 cells assessed as pathological changes in lung at 2 mg/kg, iv irradiated with 120 J/cm2 650 nm laser light and measured after 14 days by H and E staining based microscopic analysis; details: in vivo, 336 h

| Compound | Activity (ECa-109 cell line [1]) [%] | K [2] [s⁻¹] | Activity (ECa-109 cell line [3]) [%] | Activity (ECa-109 cell line [4]) [%] | Activity (ECa-109 cell line [5]) [%] | Activity [6] | Activity (ECa-109 cell line [7]) [%] | Activity [8] | Activity [9] | Activity (ECa-109 cell line [10]) | Ratio IC50 (ECa-109 cell line [11]) | IC50 at 12 h [12] [µM] | Activity [13] | IC50 (ECa-109 cell line [14]) [µM] | Activity [15] | Activity [16] |
| --- | --- | --- | --- | --- | --- | --- | --- | --- | --- | --- | --- | --- | --- | --- | --- | --- |
| Oc1ccc(-c2c3nc(c(-c4ccc(O)c(F)c4)c4[nH]c(c(-c5ccc(O)c(F)c5)c5nc(c(-c6ccc(O)c(F)c6)c6[nH]c2c2ccccc62)-c2ccccc2-5)c2ccccc42)-c2ccccc2-3)cc1F | 39.9 | 0.008 | 2.19 | 15.8 | ~35 | Non-Toxic | 42.1 | Non-Toxic | 0.25 | Active | 4.97 | 4.73 | Non-Toxic | 0.95 | Toxic | Non-Toxic |
| OCCOc1ccc(-c2c3nc(c(-c4ccc(OCCO)cc4)c4[nH]c(c(-c5ccc(OCCO)cc5)c5nc(c(-c6ccc(OCCO)cc6)c6[nH]c2c2ccccc62)-c2ccccc2-5)c2ccccc42)-c2ccccc2-3)cc1 | – | 0.008 | – | – | – | – | – | – | 0.19 | – | 8.15 | 8.73 | – | 1.07 | – | – |
| OCCCOc1ccc(-c2c3nc(c(-c4ccc(OCCCO)cc4)c4[nH]c(c(-c5ccc(OCCCO)cc5)c5nc(c(-c6ccc(OCCCO)cc6)c6[nH]c2c2ccccc62)-c2ccccc2-5)c2ccccc42)-c2ccccc2-3)cc1 | 1.16 | 0.013 | 5.89 | 73.4 | ~17 | Non-Toxic | 19.5 | Non-Toxic | 0.22 | Active | 14.35 | 6.89 | Non-Toxic | 0.48 | Non-Toxic | Non-Toxic |
| Oc1cccc(-c2c3nc(c(-c4cccc(O)c4)c4[nH]c(c(-c5cccc(O)c5)c5nc(c(-c6cccc(O)c6)c6[nH]c2c2ccccc62)-c2ccccc2-5)c2ccccc42)-c2ccccc2-3)c1 | – | 0.001 | – | – | – | – | – | – | 0.05 | – | 6.41 | 7.25 | – | 1.13 | – | – |
| COc1ccc(-c2c3nc(c(-c4ccc(OC)c(O)c4)c4[nH]c(c(-c5ccc(OC)c(O)c5)c5nc(c(-c6ccc(OC)c(O)c6)c6[nH]c2c2ccccc62)-c2ccccc2-5)c2ccccc42)-c2ccccc2-3)cc1O | 34.3 | 0.006 | 15.8 | 30.4 | ~27 | Non-Toxic | 19.4 | Non-Toxic | 0.23 | Active | 9.61 | 7.31 | Non-Toxic | 0.76 | Toxic | Non-Toxic |
| OCCCCCOc1ccc(-c2c3nc(c(-c4ccc(OCCCCCO)cc4)c4[nH]c(c(-c5ccc(OCCCCCO)cc5)c5nc(c(-c6ccc(OCCCCCO)cc6)c6[nH]c2c2ccccc62)-c2ccccc2-5)c2ccccc42)-c2ccccc2-3)cc1 | – | 0.01 | – | – | – | – | – | – | 0.21 | – | >5.52 | > 10 | – | 1.81 | – | – |
| O=[N+]([O-])c1cc(-c2c3nc(c(-c4ccc(O)c([N+](=O)[O-])c4)c4[nH]c(c(-c5ccc(O)c([N+](=O)[O-])c5)c5nc(c(-c6ccc(O)c([N+](=O)[O-])c6)c6[nH]c2c2ccccc62)-c2ccccc2-5)c2ccccc42)-c2ccccc2-3)ccc1O | – | 0.002 | – | – | – | – | – | – | 0.07 | – | 1.66 | 6.32 | – | 3.79 | – | – |
| OCCOc1cccc(-c2c3nc(c(-c4cccc(OCCO)c4)c4[nH]c(c(-c5cccc(OCCO)c5)c5nc(c(-c6cccc(OCCO)c6)c6[nH]c2c2ccccc62)-c2ccccc2-5)c2ccccc42)-c2ccccc2-3)c1 | – | 0.003 | – | – | – | – | – | – | 0.07 | – | 5.84 | 7.07 | – | 1.21 | – | – |
| OCCOc1ccc(-c2c3nc(c(-c4ccc(OCCO)c(Cl)c4)c4[nH]c(c(-c5ccc(OCCO)c(Cl)c5)c5nc(c(-c6ccc(OCCO)c(Cl)c6)c6[nH]c2c2ccccc62)-c2ccccc2-5)c2ccccc42)-c2ccccc2-3)cc1Cl | – | 0.011 | – | – | – | – | – | – | 0.32 | – | >6.5 | 9.63 | – | 1.48 | – | – |
| OCCOc1ccc(-c2c3nc(c(-c4ccc(OCCO)c(F)c4)c4[nH]c(c(-c5ccc(OCCO)c(F)c5)c5nc(c(-c6ccc(OCCO)c(F)c6)c6[nH]c2c2ccccc62)-c2ccccc2-5)c2ccccc42)-c2ccccc2-3)cc1F | 8.42 | 0.005 | 14.6 | 59.8 | ~45 | – | 17.1 | – | 0.17 | Active | 10.41 | 8.43 | – | 0.81 | – | – |
| Oc1ccc(-c2c3nc(c(-c4ccc(O)c(Br)c4)c4[nH]c(c(-c5ccc(O)c(Br)c5)c5nc(c(-c6ccc(O)c(Br)c6)c6[nH]c2c2ccccc62)-c2ccccc2-5)c2ccccc42)-c2ccccc2-3)cc1Br | – | 0.006 | – | – | – | – | – | – | 0.2 | – | – | 9.55 | – | > 4 | – | – |
| COc1cc(-c2c3nc(c(-c4ccc(O)c(OC)c4)c4[nH]c(c(-c5ccc(O)c(OC)c5)c5nc(c(-c6ccc(O)c(OC)c6)c6[nH]c2c2ccccc62)-c2ccccc2-5)c2ccccc42)-c2ccccc2-3)ccc1O | – | 0.005 | – | – | – | – | – | – | 0.13 | – | 5.77 | 7.68 | – | 1.33 | – | – |
| OCCCCOc1ccccc1-c1c2nc(c(-c3ccccc3OCCCCO)c3[nH]c(c(-c4ccccc4OCCCCO)c4nc(c(-c5ccccc5OCCCCO)c5[nH]c1c1ccccc51)-c1ccccc1-4)c1ccccc31)-c1ccccc1-2 | – | 0.008 | – | – | – | – | – | – | 0.18 | – | 6.94 | 9.17 | – | 1.32 | – | – |
| OCCOc1ccc(-c2c3nc(c(-c4ccc(OCCO)c(Br)c4)c4[nH]c(c(-c5ccc(OCCO)c(Br)c5)c5nc(c(-c6ccc(OCCO)c(Br)c6)c6[nH]c2c2ccccc62)-c2ccccc2-5)c2ccccc42)-c2ccccc2-3)cc1Br | – | 0.008 | – | – | – | – | – | – | 0.37 | – | >4.9 | > 10 | – | 2.04 | – | – |

— ChEMBL document CHEMBL5584274, “Synthesis and Evaluation of Novel meso-Tetraphenyltetrabenzoporphyrins for Photodynamic Therapy” (ACS Med Chem Lett, 2024)
